We go through two compounds from ChEMBL document CHEMBL5705891, “Small-molecule kinase inhibitors provide insight into Mps1 cell cycle function” (Nat Chem Biol, 2010).

In data set [1] the target is Calcium/calmodulin-dependent protein kinase kinase 1 (Homo sapiens) (UniProt Q8N5S9). As to the kind of experiment: Inhibition of CAMKK1 (unknown origin) assessed as residual enzyme activity at 10 uM by Ambit kinase binding assay relative to control.
The target of data set [2] is Cyclin-dependent kinase 7 (Homo sapiens) (UniProt P50613). Briefly: Inhibition of CDK7 (unknown origin) assessed as residual enzyme activity at 10 uM by Ambit kinase binding assay relative to control.
Data set [3] addresses Dual specificity protein kinase CLK2 (Homo sapiens) (UniProt P49760). Briefly: Inhibition of CLK2 (unknown origin) assessed as residual enzyme activity at 10 uM by Ambit kinase binding assay relative to control.
For data set [4], the target named is Death-associated protein kinase 2 (Homo sapiens) (UniProt Q9UIK4). As to the kind of experiment: Inhibition of DAPK2 (unknown origin) assessed as residual enzyme activity at 10 uM by Ambit kinase binding assay relative to control.
The target of data set [5] is Death-associated protein kinase 3 (Homo sapiens) (UniProt O43293). As to the kind of experiment: Inhibition of DAPK3 (unknown origin) assessed as residual enzyme activity at 10 uM by Ambit kinase binding assay relative to control.
Data set [6] addresses Leukocyte tyrosine kinase receptor (Homo sapiens, UniProt P29376). As to the kind of experiment: Inhibition of LTK (unknown origin) assessed as residual enzyme activity at 10 uM by Ambit kinase binding assay relative to control.
Data set [7] addresses Ribosomal protein S6 kinase alpha-1 (Homo sapiens) (UniProt Q15418). Briefly: Inhibition of RPS6KA1 kinase domain 2 (unknown origin) assessed as residual enzyme activity at 10 uM by Ambit kinase binding assay relative to control.
The target in data set [8] is SRSF protein kinase 3 (Homo sapiens) (UniProt Q9UPE1). As to the kind of experiment: Inhibition of SRPK3 (unknown origin) assessed as residual enzyme activity at 10 uM by Ambit kinase binding assay relative to control.
Data set [9] concerns the target Serine/threonine-protein kinase tousled-like 2 (Homo sapiens) (UniProt Q86UE8). Briefly: Inhibition of TLK2 (unknown origin) assessed as residual enzyme activity at 10 uM by Ambit kinase binding assay relative to control.
For data set [10], the target named is Serine/threonine-protein kinase 25 (Homo sapiens) (UniProt O00506). As to the kind of experiment: Inhibition of YSK1 (unknown origin) assessed as residual enzyme activity at 10 uM by Ambit kinase binding assay relative to control.
In data set [11] the target is Tyrosine-protein kinase Fer (Homo sapiens) (UniProt P16591). As to the kind of experiment: Inhibition of FER (unknown origin) assessed as residual enzyme activity at 10 uM by Ambit kinase binding assay relative to control.
Data set [12] has as its system U2OS. Briefly: Reversal of paclitaxel-induced mitotic arrest in human U2OS cells assessed as accumulation of 4N phosphorylated Histone H3-negative cells incubated for 16 hrs by flow cytometry. The class given is functional, cell-based. The conditions noted are these: dose 5-10 µM.
Data set [13] has as its system U2OS. As to the kind of experiment: Reversal of paclitaxel-induced mitotic arrest in human U2OS cells assessed as Ser10 phosphorylated Histone H3-positive 4c population at 5 uM incubated for 16 hrs by flow cytometry (reference value: 25 %). The format is functional. In general terms: In flow cytometry, cells or beads pass a laser one at a time.
The subject of data set [14] is U2OS. As to the kind of experiment: Induction of chromosome mis-segregation in human U2OS cells expressing histone H2B-GFP at 5 to 10 uM treated for 4 hrs followed by MG132 treatment for 30 to 60 mins and subsequent replacement of medium containing MG132 measured after 30 mins by immunofluoresence analysis. The class given is functional, cell-based. The conditions noted are these: dose 5-10 µM, time 4.5-5 hrs.

For the next data set, the system named is HeLa S3. As to the kind of experiment: Effect on thymidine-treated human HeLa S3 cell populations after two cell doubling at 10 uM incubated for 4 hrs followed by thymidine release by immunofluorescence imaging analysis. The format is functional, cell-based.
In data set [15] the test system is U2OS. Briefly: Inhibition of anaphase delay in thymidine-treated human U2OS cells expressing H2B-GFP and Plk4 overexpression measured for 30 mins by time lapse imaging analysis. The format is functional, cell-based. Summed up:
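U2OS H2B-GFP cells carrying doxycycline-inducible Plk4. Thymidine 18 h, release into doxycycline (2 μg·ml⁻¹) 10 h, second thymidine 18 h, release 6 h, then 5 μM inhibitor. Time-lapse imaging at 37°C, 5% CO₂ recorded time after NEBD to anaphase. Mean ± SD of 3 independent experiments; Student's t test.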

For data set [16], the system named is HCT-116. Briefly: Induction of accumulation of human HCT-116 cells with <2N DNA content at 10 uM incubated for 4 days by FACS analysis. The conditions noted are these: time 4.0 day. The class given is functional, cell-based. Summed up:
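HCT116 cells were treated with 10 μM compound or DMSO vehicle for the indicated times up to 96 h, then DNA content was profiled by flow cytometry.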

The subject of data set [17] is HCT-116. As to the kind of experiment: Antiproliferative activity against human HCT-116 with p53+/+ cells at 10 uM incubated for 4 days by Syto60 staining based assay. The class given is functional, cell-based. The conditions noted are these: time 4.0 day. Summed up: (§1)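 Proliferation read by Syto60 nucleic acid stain fluorescence (excitation 635 nm, emission 695 nm) after treatment for up to 96 h. Each time point normalized to its DMSO control. Mean ± SD from 4 independent experiments. Cells kept at 37°C, 5% CO2 in 10% FBS-supplemented medium.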

For data set [18], the system named is HCT-116. As to the kind of experiment: Antiproliferative activity against human HCT-116 with p53-/- cells at 10 uM incubated for 4 days by Syto60 staining based assay. The class given is functional, cell-based. The conditions noted are these: time 4.0 day. Summed up: as §1
For data set [19], the system named is HCT-116. Briefly: Antiproliferative activity against human HCT-116 with BAX-/- cells at 10 uM incubated for 4 days by Syto60 staining based assay. The format is functional, cell-based. The conditions noted are these: time 4.0 day. Summed up: as §1
A further data set concerns A549. Briefly: Antiproliferative activity against human A549 cells assessed as loss of clonal survival upto 10 uM incubated for 10 days by crystal violet staining based assay. The format is functional, cell-based. The conditions noted are these: time 10.0 day. Summed up: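 Colony outgrowth: cells plated at 200 cells per 60-mm dish, exposed to compound or DMSO vehicle and stained with crystal violet after 10 days. HCT116 grown in McCoy's 5A; A549 and HeLa in DMEM; hTERT-RPE1 in DMEM/F-12. All media had 10% FBS and penicillin/streptomycin, 37°C, 5% CO2. Quantified from 3 independent experiments, mean + SD, Student's t test.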

The subject of a further data set is MCF-10A. Briefly: Antiproliferative activity against human MCF-10A cells assessed as loss of clonal survival upto 25 uM incubated for 10 days by crystal violet staining based assay. The conditions noted are these: 240 h, time 10 day. The class given is toxicity, cell-based.
Data set [20] has as its system HCT-116. Briefly: Induction of apoptosis in human HCT-116 cells assessed as increase in cleaved PARP level at 5 to 10 uM measured for 24 to 48 hrs in presence of Z-VAD-FMK by immunoblot analysis. The class given is functional, cell-based. The conditions noted are these: dose 5-10 µM, time 24-48 hrs. (In general: In western blotting, separated proteins are transferred to a membrane and probed.)

The test system of data set [21] is HCT-116. Briefly: Antiproliferative activity against human HCT-116 cells with p53-/- at 10 uM measured after 96 hrs in presence of Z-VAD-FMK by Syto60 staining based assay. The format is functional, cell-based.
Data set [22] has as its target Mitogen-activated protein kinase 1 (Homo sapiens, UniProt P28482). As to the kind of experiment: Binding affinity to ERK2 (unknown origin) assessed as dissociation constant by Ambit kinase binding assay.
Another data set has as its target Focal adhesion kinase 1 (Homo sapiens, UniProt Q05397). Briefly: Binding affinity to FAK (unknown origin) assessed as dissociation constant by Ambit kinase binding assay.
Data set [23] concerns the target Insulin-like growth factor 1 receptor (Homo sapiens, UniProt P08069). Briefly: Binding affinity to IGF1R (unknown origin) assessed as dissociation constant by Ambit kinase binding assay.
The target of data set [24] is Protein-tyrosine kinase 2-beta (Homo sapiens, UniProt Q14289). As to the kind of experiment: Binding affinity to PYK2 (unknown origin) assessed as dissociation constant by Ambit kinase binding assay.

Structures are written as SMILES. The source made the active and inactive calls. No cut-off for these calls is given here.

Sequence of Death-associated protein kinase 2 (Homo sapiens) (Q9UIK4 whole entry, looked up): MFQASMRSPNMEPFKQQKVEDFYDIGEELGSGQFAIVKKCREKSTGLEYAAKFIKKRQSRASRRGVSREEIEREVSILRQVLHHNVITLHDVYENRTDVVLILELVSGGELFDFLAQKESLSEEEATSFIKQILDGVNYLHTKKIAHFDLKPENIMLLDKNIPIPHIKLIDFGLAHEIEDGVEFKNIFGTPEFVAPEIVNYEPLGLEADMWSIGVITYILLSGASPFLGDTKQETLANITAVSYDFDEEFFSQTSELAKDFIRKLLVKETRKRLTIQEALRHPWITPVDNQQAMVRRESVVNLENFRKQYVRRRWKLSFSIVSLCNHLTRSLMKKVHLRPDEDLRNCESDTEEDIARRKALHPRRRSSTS
Sequence of Focal adhesion kinase 1 (Q05397 whole entry): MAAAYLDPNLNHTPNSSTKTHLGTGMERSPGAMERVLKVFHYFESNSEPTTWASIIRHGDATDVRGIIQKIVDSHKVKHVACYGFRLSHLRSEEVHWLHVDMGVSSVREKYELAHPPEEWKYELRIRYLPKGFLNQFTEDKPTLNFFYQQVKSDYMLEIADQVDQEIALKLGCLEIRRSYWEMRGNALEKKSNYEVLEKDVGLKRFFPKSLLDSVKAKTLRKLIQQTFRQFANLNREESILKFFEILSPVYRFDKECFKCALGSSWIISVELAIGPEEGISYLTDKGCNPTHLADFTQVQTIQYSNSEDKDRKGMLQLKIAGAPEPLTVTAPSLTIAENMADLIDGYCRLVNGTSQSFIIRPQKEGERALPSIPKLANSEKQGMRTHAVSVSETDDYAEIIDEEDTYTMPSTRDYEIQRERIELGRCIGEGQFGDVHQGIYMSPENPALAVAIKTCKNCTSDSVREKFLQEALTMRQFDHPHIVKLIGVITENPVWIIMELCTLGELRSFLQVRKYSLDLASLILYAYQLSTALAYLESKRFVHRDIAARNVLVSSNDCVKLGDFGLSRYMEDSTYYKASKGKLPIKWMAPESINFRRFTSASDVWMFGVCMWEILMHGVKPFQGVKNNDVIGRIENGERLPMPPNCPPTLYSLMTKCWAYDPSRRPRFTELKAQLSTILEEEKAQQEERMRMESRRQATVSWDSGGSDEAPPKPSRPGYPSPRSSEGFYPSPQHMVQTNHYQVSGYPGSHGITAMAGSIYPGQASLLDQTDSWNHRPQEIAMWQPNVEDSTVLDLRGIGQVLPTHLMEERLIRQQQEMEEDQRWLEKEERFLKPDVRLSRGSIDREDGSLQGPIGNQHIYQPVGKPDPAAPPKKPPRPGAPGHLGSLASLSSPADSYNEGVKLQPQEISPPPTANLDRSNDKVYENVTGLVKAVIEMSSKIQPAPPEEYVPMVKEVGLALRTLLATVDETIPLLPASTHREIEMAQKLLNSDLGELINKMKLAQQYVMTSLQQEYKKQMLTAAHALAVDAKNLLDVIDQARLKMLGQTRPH
Sequence of Mitogen-activated protein kinase 1 (P28482 whole entry): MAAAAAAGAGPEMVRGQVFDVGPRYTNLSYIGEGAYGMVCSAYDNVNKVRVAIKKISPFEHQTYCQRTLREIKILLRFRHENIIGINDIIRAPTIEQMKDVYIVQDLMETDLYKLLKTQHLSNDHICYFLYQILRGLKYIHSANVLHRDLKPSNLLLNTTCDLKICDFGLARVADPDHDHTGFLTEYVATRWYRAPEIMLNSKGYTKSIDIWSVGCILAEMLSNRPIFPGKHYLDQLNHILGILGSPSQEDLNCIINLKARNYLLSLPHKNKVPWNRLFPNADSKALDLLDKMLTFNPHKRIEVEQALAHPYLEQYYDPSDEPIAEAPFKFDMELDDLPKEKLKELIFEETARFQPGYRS
Sequence of Cyclin-dependent kinase 7 (Homo sapiens) (P50613 whole entry): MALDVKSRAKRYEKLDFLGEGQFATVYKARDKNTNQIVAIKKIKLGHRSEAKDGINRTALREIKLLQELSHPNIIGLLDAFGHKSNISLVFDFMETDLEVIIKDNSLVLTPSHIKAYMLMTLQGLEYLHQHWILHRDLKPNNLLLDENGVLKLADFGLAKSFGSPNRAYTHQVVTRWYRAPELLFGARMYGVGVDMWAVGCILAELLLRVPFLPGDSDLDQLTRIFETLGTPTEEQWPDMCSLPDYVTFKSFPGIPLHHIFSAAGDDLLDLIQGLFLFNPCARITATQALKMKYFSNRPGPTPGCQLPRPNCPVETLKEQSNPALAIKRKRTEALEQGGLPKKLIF
Sequence of Leukocyte tyrosine kinase receptor (P29376 whole entry, the tested form may be a part): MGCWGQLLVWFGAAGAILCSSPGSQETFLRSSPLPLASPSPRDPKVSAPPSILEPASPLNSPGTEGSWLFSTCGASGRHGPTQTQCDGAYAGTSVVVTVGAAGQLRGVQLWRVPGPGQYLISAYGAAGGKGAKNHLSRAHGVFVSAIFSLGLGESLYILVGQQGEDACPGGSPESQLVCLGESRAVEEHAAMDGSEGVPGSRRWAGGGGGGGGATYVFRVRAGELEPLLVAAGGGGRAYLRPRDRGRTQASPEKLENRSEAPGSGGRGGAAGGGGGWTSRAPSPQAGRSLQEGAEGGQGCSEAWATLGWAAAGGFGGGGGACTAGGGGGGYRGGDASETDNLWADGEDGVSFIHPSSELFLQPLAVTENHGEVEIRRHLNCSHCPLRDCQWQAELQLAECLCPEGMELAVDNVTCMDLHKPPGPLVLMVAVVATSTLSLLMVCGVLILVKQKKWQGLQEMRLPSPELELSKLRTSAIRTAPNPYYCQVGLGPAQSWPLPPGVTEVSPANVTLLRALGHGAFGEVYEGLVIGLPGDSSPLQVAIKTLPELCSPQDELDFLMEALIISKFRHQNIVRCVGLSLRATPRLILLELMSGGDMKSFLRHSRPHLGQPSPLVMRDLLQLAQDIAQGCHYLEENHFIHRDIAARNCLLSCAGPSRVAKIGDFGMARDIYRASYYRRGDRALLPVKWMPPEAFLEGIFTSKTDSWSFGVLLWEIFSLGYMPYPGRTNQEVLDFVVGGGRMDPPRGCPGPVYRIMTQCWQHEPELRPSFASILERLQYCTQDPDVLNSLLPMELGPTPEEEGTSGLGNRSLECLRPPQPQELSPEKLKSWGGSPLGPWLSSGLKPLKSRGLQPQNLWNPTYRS
Sequence of SRSF protein kinase 3 (Homo sapiens) (Q9UPE1 whole entry): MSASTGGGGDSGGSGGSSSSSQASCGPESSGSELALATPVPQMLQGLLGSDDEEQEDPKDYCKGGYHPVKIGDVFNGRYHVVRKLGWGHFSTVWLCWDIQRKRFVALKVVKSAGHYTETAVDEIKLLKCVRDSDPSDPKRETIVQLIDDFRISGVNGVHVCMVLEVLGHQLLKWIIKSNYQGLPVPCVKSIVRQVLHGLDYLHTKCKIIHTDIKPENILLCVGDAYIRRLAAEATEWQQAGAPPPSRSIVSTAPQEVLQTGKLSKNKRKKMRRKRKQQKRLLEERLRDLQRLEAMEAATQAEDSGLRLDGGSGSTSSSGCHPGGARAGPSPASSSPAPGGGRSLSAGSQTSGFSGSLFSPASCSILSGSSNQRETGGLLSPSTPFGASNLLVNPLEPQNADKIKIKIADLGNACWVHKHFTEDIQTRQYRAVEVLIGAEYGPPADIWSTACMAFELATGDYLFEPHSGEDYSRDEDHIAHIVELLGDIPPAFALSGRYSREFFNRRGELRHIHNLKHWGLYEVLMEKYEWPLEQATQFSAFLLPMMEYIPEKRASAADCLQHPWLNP
Sequence of Ribosomal protein S6 kinase alpha-1 (Homo sapiens) (Q15418 whole entry, the tested form may be a part): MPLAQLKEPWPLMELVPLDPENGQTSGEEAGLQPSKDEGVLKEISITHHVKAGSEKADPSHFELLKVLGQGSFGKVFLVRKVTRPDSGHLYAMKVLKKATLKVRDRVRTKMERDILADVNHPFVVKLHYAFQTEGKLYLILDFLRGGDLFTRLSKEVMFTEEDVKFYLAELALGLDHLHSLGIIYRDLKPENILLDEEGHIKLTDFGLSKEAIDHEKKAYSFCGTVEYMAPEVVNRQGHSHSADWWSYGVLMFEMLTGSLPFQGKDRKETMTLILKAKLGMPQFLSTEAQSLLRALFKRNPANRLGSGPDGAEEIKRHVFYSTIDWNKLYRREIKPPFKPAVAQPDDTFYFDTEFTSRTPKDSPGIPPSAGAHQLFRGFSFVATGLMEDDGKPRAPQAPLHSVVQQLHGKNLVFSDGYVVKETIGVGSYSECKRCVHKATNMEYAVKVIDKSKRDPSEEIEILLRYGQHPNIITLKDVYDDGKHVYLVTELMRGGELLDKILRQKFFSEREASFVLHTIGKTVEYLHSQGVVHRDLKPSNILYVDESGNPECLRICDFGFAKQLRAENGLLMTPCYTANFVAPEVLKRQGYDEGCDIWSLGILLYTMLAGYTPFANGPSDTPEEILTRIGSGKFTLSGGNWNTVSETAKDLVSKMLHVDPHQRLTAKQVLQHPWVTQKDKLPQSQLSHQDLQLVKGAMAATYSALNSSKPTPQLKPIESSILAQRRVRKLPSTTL
Sequence of Serine/threonine-protein kinase 25 (Homo sapiens) (O00506 whole entry, looked up): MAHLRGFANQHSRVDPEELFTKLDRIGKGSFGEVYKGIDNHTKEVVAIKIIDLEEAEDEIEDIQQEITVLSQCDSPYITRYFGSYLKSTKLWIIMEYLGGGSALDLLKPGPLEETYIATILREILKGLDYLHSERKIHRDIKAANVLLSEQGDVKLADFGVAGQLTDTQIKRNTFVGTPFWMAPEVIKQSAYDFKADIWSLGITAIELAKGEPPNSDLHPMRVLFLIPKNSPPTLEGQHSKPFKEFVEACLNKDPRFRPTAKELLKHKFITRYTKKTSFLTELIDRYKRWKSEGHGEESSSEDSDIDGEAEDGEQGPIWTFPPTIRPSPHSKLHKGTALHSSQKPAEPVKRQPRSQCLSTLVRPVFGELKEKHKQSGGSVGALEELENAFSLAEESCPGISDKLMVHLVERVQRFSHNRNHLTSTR

For the compound `O=C1c2ccccc2-c2n[nH]c3cccc1c23`, the Activity in data set [1] amounted to 10%; in data set [2], 26%; in [3], 3.4%; in data set [4], 4.1%; in data set [5], 3.2%; in [6], 32%. In addition, the Activity in [7] amounted to 3.8%; in [8], 32%; in data set [9] it was 30%; in data set [10], 28%.
As for `COc1cc(N2CCC(O)CC2)ccc1Nc1cc(Nc2ccccc2S(=O)(=O)C(C)C)c2cc[nH]c2n1`, the Activity in [11] was 16%; with U2OS [12], “Dose-Dependent Effect”; in the data set on U2OS [13] it was 15%; with MCF-10A, “Toxic”. In addition, the result in the data set on U2OS [14], with HCT-116 [16], in the data set with HCT-116 [17], with HCT-116 [18], in the data set on HCT-116 [19] and in the data set with A549 was Active. The result with HCT-116 [21] was Active. In addition, the outcome in the data set with HeLa S3 and in the data set on HCT-116 [20] was inactive. The inhibition result in the data set on U2OS [15] is “Active”. For the same compound, the Kd (as a rule, a measure of binding affinity in units of concentration) in data set [22] came to 2.9 µM; on Focal adhesion kinase 1, 0.44 µM; in data set [23] it was 0.75 µM; in data set [24] it was 0.28 µM.
